The source made the active and inactive calls. No cut-off for these calls is given here. A value given as a limit tells only on which side of the number the result lay.

Experimental findings from ChEMBL document CHEMBL5584363, “Euphane and Tirucallane Triterpenes with Trypanocidal Activity from Euphorbia desmondii” (J Nat Prod, 2024) are described below.

Data set [1] can be described thus: Effect on Trypanosoma cruzi epimastigotes Y (ATCC 50832) expressing GFP proliferation assessed as increase in cell proliferation at 0.3 uM incubated for 72 hrs by XTT assay relative to control. Type of data set: functional. Summed up:
(§1)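 Y-strain epimastigotes kept in LIT medium with 10% heat-inactivated FBS at 28 °C; log-phase cells used. 1.5 × 10^5 parasites per well. Exposure at 10 μM (screen) or six concentrations from 10–0.3 μM for 72 h at 28 °C, with benznidazole control. XTT/PMS added for 2.5 h at 28 °C, then MeOH fixation and A490. Viability given as % of vehicle, or IC50. Triplicate, at least two independent experiments.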

Data set [2] has as its system Trypanosoma cruzi. The experiment in a line: Antitrypanosomal activity against Trypanosoma cruzi epimastigotes Y (ATCC 50832) expressing GFP at 10 uM incubated for 72 hrs by XTT assay. Format: functional, organism-based. The gist of the method:
as §1

The nature of data set [3]: Selectivity index, ratio of IC50 for mouse RAW264.7 cells to IC50 for antitrypanosomal activity against Trypanosoma cruzi […] Y (ATCC 50832) expressing GFP infected in mouse RAW264.7 cells assessed as inhibition of parasite replication. Type of data set: toxicity, cell-based. The settings on record: read-out: Ratio IC50.
Data set [4] concerns Trypanosoma cruzi. The experiment in a line: Antitrypanosomal activity against Trypanosoma cruzi […] Y (ATCC 50832) expressing GFP infected in mouse RAW264.7 cells assessed as inhibition of parasite replication measured after 6 days by FACS analysis. The settings on record: time 6.0 day. Format: functional, organism-based. The gist of the method: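 RAW264.7 cells seeded at 40,000 or 10,000 cells/mL and left to adhere 24 h. Infected with swim-out trypomastigotes at multiplicity 10. Next day free parasites washed off and compound added in RPMI with 2% FBS. After 6 days, released GFP parasites fixed in 4% paraformaldehyde 1 h and counted by FACS. Run in triplicate with DMSO and benznidazole controls.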

Data set [5] concerns Trypanosoma cruzi. The data set can be described thus: Antitrypanosomal activity against Trypanosoma cruzi trypomastigotes Y (ATCC 50832) expressing GFP infected in CCL39 cells assessed as reduction in parasite replication measured after 1 hr by microscopy. Type of data set: functional, organism-based. Summed up:
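CCL39 fibroblasts seeded at 20,000 cells/mL and left to adhere 24 h. Infected with trypomastigotes at multiplicity 10. Next day free parasites washed off and compound added in RPMI with 2% hiFBS. On day 4 after infection, cells fixed in 4% paraformaldehyde for 1 h and imaged by brightfield and GFP fluorescence microscopy.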

Data set [6] relates to Trypanosoma cruzi. The experiment in a line: Antitrypanosomal activity against Trypanosoma cruzi epimastigotes Y (ATCC 50832) expressing GFP incubated for 72 hrs by XTT assay. Type of data set: functional, organism-based. Summed up: as §1
Data set [7] in a line: Cytotoxicity against mouse RAW264.7 cells assessed as reduction in cell viability. Format: toxicity, cell-based.
Data set [8] in a line: Selectivity index, ratio of IC50 for mouse RAW264.7 cells to IC50 for antitrypanosomal activity against Trypanosoma cruzi epimastigotes Y (ATCC 50832) expressing GFP. Type of data set: toxicity. The settings on record: read-out: Ratio IC50.

As to `C[C@@H](C/C=C/C(C)(C)OO)[C@@H]1CC[C@]2(C)C3=C(C(OO)C[C@@]12C)[C@@]1(C)CC[C@H](O)C(C)(C)[C@@H]1CC3=O` (some centres not stated), the Activity in data set [1] was 15%. Further, in the data set on Trypanosoma cruzi [2], the result was Active.
For the molecule `C[C@H](C/C=C/C(C)(C)OO)[C@@H]1CC[C@]2(C)C3=C(CC[C@@]12C)[C@@]1(C)CC[C@H](O)C(C)(C)[C@@H]1CC3=O`, the selectivity ratio in data set [3] was over 10. In addition, the inhibition result in the data set with Trypanosoma cruzi [4] is “Dose-Dependent Effect”. In the data set on Trypanosoma cruzi [5], the outcome was Active.
With `CC(C)=CCC[C@@H](C)[C@@H]1CC[C@]2(C)C3=C(C(=O)C[C@@]12C)[C@@]1(C)CC[C@H](O)C(C)(C)[C@@H]1C[C@H]3O`, in data set [1], the Activity is 15%. Also, the result with Trypanosoma cruzi [2] was Active.
In the case of `CC(=O)CCC[C@H](C)[C@@H]1CC[C@]2(C)C3=C(C(=O)C[C@@]12C)[C@@]1(C)CC[C@H](O)C(C)(C)[C@@H]1CC3=O`, the values for the IC50 (in the data set on Trypanosoma cruzi [6]; in data set [7]) were 3.7 µM and 24.4 µM, respectively. Besides, the Activity in data set [1] is recorded as 15%. Also, the outcome in the data set on Trypanosoma cruzi [2] was Active. The selectivity ratio in data set [8] was 6.6.
